Data set [1] relates to Mus musculus. Nature of the data set: The compound was evaluated for the mouse active Arthus (MAA) reaction activity for an ip dose of 150 mg/kg in mouse; 31-40%. Format: functional. To be noted: route intraperitoneal. In short, it runs like this: (§1)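 CD-1 mice were sensitized ip with a 1:1 Freund's complete adjuvant emulsion containing BSA in saline, 5 weeks before challenge. Compound was suspended in 1% Na CMC in pyrogen-free saline and given as one ip or oral dose 1 h before skin challenge with BSA. Screening doses were 150 mg/kg ip and 300 mg/kg po, with some at 75 or 50 mg/kg ip. Lesions were excised 3.5 h after challenge and weighed against controls.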

The subject of data set [2] is Cavia porcellus. Nature of the data set: Tested in delayed hypersensitivity skin reaction (DHSR) after subcutaneous administration, activity reported as percent inhibition of erythema/induration of lesion; 4/6. Format: functional. In short, it runs like this:
(§2)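 Male Hartley guinea pigs were sensitized with Mycobacterium tuberculosis in Freund's incomplete adjuvant, injected into each hind footpad and subcutaneously at the neck. After 3 weeks, 1.2 μg PPD was given intradermally. Compound in sesame oil was given sc, 3 animals per group, 30 min before and 5 h after PPD; screening dose 50 mg/kg.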

Data set [3] concerns Mus musculus. Nature of the data set: Inhibition of Mouse active Arthus (MAA) reaction activity was determined for an ip dose of 150 mg/kg in mouse; 21-30%. Format: functional. To be noted: route intraperitoneal.
Data set [4] concerns Mus musculus. The data set can be described thus: Inhibition of Mouse Active Arthus reaction following 150 mg/Kg i.p.; 41-60% inhibition. Format: functional. To be noted: Mus musculus, ip.
In data set [5] the test system is Mus musculus. The data set can be described thus: The compound was evaluated for the mouse active Arthus (MAA) reaction activity for an ip screening dose of 75 mg/kg in mouse; 31-40%. Format: functional. To be noted: route intraperitoneal. In short, it runs like this:
as §1

Data set [6] concerns Cavia porcellus. Nature of the data set: Tested in delayed hypersensitivity skin reaction (DHSR) after subcutaneous administration, activity reported as percent inhibition of erythema/induration of lesion; 10/8. Format: functional.
Data set [7] relates to Cavia porcellus. The data set can be described thus: Tested in delayed hypersensitivity skin reaction (DHSR) after subcutaneous administration, activity reported as percent inhibition of erythema/induration of lesion; 4/0. Format: functional. An outline of the steps: as §2
For data set [8], the system named is Cavia porcellus. The data set can be described thus: Tested in delayed hypersensitivity skin reaction (DHSR) after subcutaneous administration, activity reported as percent inhibition of erythema/induration of lesion; 5/18. Format: functional. An outline of the steps:
as §2

Data set [9] deals with Mus musculus. Nature of the data set: Mouse active Arthus (MAA) reaction activity was determined for an ip dose of 150 mg/kg in mouse; 31-40%. Format: functional. The settings on record: route intraperitoneal.
In data set [10] the test system is Cavia porcellus. The data set can be described thus: Tested in delayed hypersensitivity skin reaction (DHSR) after subcutaneous administration, activity reported as percent inhibition of erythema/induration of lesion; 1/20. Format: functional.
The test system of data set [11] is Mus musculus. The data set can be described thus: The compound was evaluated for the mouse active Arthus (MAA) reaction activity expressed as inhibitory dose after oral administration. Format: functional. To be noted: read-out: ID50 (the source's name). In short, it runs like this: as §1
Data set [12] relates to Mus musculus. The data set can be described thus: The compound was evaluated for the mouse active Arthus (MAA) reaction activity expressed as inhibitory dose after ip administration. The settings on record: read-out: ID50 (the source's name). Format: functional. In short, it runs like this: as §1
Data set [13] deals with Mus musculus. The data set can be described thus: Mouse active Arthus (MAA) reaction activity was determined for an ip dose of 150 mg/kg in mouse. Format: functional. The settings on record: route intraperitoneal.
Data set [14] is described as follows: Acute toxicity as LD50 value was determined in mice administered orally. The settings on record: mouse, in vivo, po. Format: organism-based.
Data set [15] in a line: Acute toxicity as LD50 value was determined in mice administered intraperitoneally. Format: organism-based. To be noted: mouse, in vivo, ip.
Data set [16] deals with Cavia porcellus. The data set can be described thus: Tested in delayed hypersensitivity skin reaction (DHSR) after subcutaneous administration, activity reported as percent inhibition of erythema/induration of lesion; 24/41. Format: functional. In short, it runs like this: as §2
Data set [17] can be described thus: Therapeutic ratio was determined for peroral administration. To be noted: po; read-out: TR.
Data set [18] can be described thus: Therapeutic ratio was determined for intraperitoneal administration. Format: ADME. The settings on record: ip; read-out: TR.
Data set [19] relates to Mus musculus. The data set can be described thus: Inhibition of Mouse active Arthus (MAA) reaction activity was determined for peroral dose of 300 mg/kg in mouse; 41-60%. Format: functional. The settings on record: route oral.
Data set [20] deals with Cavia porcellus. The data set can be described thus: Tested in delayed hypersensitivity skin reaction (DHSR) after subcutaneous administration, activity reported as percent inhibition of erythema/induration of lesion; 24/32. Format: functional. In short, it runs like this:
as §2

In data set [21] the test system is Cavia porcellus. The data set can be described thus: The compound was evaluated for the delayed hypersensitivity skin reaction (DHSR) activity after subcutaneous administration; 23/37.
Data set [22] has as its system Mus musculus. The data set can be described thus: Carrageenan-induced edema was determined value for oral administration. Format: functional. The settings on record: read-out: ID50 (the source's name). In short, it runs like this: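 Adult male Sprague-Dawley (CD) rats, 160–200 g. Single dose in 1% CMC given 2 h before footpad injection of 0.05 mL 1% carrageenin in pyrogen-free saline. Paws removed and weighed at 3 h, with the contralateral paw as control. ID50 is the dose giving 50% edema inhibition.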

SMILES strings stand for the structures. Bounds are passed on as bounds.

As a reminder, the inhibition in vivo is the share of the control response that was lost under treatment. Read a low inhibition in vivo as a response near the control. In turn, `CCCn1nc(-c2ccccc2)c2c1/C(=C/c1ccccc1)COC2` came in with an inhibition in vivo at 150 mg/kg in data set [1] of 31%.
As for `OCCN1N=C2/C(=C/c3ccccc3)CSCC2C1c1ccccc1` (stereo not drawn), in data set [2], the Activity is reported as 4. For the same molecule, the inhibition in vivo at 150 mg/kg in data set [3] was 21%.
As for `CCCN1N=C2/C(=C/c3ccccc3)C[S+]([O-])CC2C1c1ccccc1` (single isomer, unassigned; isomer B), at 150 mg/kg the inhibition in vivo in data set [4] was 41%.
On to `COc1ccc(/C=C2\CS(=O)(=O)CC3C2=NN(CCCN2CCN(C)CC2)C3c2ccc(OC)cc2)cc1` (stereo not drawn), for which testing at 75 mg/kg in data set [5] gave an inhibition in vivo of 31%. This molecule also came in with an Activity in [6] of 10.
`CN1N=C2/C(=C/c3cccc(C(F)(F)F)c3)CS(=O)(=O)CC2C1c1cccc(C(F)(F)F)c1` (stereo not drawn) displayed an Activity in [7] of 4. Also, in [4], 150 mg/kg produced 41% inhibition in vivo.
Regarding `CCCN1N=C2/C(=C/c3ccccc3)CN(C)CC2C1c1ccccc1` (stereo not drawn), in data set [8], the Activity is recorded as 5. This molecule also gave an inhibition in vivo at 150 mg/kg in data set [4] of 41%.
`O=C(c1ccc(Cl)cc1)N1N=C2/C(=C/c3ccccc3)CS(=O)(=O)CC2C1c1ccccc1` (stereo not drawn): the inhibition in vivo at 150 mg/kg in data set [9] worked out at 31%. In data set [10], this molecule returned an Activity of 1.
One may read the LD50 as the dose expected to kill half of the subjects tested. Lower therefore signals greater toxicity. For `Cc1ccccc1/C=C1\CSCC2C1=NN(CCCN1CCN(C)CC1)C2c1ccccc1C.O=C(O)/C=C\C(=O)O` (stereo not drawn), the ED50 in data set [11] is 225 mg/kg; in data set [12], 30 mg/kg. Further, the inhibition in vivo at 150 mg/kg in data set [13] is greater than 60%. The LD50 was greater than 1200 mg/kg in data set [14] and 170 mg/kg in data set [15]. In data set [16], this molecule had an Activity of 24. Further, the values for the selectivity ratio in [17] and in data set [18] were greater than 5.3 and 5.7, respectively. The inhibition in vivo at 300 mg/kg in [19] came to 41%.
As for `CCCN1N=C2/C(=C/c3ccc(Cl)cc3)CS(=O)(=O)CC2C1c1ccc(Cl)cc1` (stereo not drawn), the Activity in data set [20] was found to be 24. The inhibition in vivo at 150 mg/kg in data set [4] worked out at 41%.
As for `C(=C1/CSCC2C1=NNC2c1ccccc1)/c1ccccc1` (stereo not drawn), in data set [21], the Activity stood at 23. The molecule also came in with an inhibition in vivo at 150 mg/kg in data set [4] of 41%.
In data set [4], `CCCn1nc(-c2ccc(Cl)cc2)c2c1/C(=C/c1ccc(Cl)cc1)CSC2` registered an inhibition in vivo at 150 mg/kg of 41%.
`COc1ccc2c(c1)c(CC(=O)O)c(C)n2C(=O)c1ccc(Cl)cc1` [INDOMETHACIN]: the ED50 in [22] came out at 517 mg/kg. Besides, the selectivity ratio in [17] worked out at 0.04.
`COc1cc2c(c(OC)c1OC)-c1ccc(OC)c(=O)cc1[C@@H](NC(C)=O)CC2` [COLCHICINE]: the LD50 stood at 13.5 mg/kg in [14] and 3.5 mg/kg in data set [15]. For the same molecule, in [22], the ED50 came to 13.2 mg/kg. The selectivity ratio in [17] came to 1; in [18], 1.5.
